{"source": "ChEMBL document CHEMBL4765399", "about": "“Design, synthesis, and biological evaluation of 5-((8-methoxy-2-methylquinolin-4-yl)amino)-1H-indole-2-carbohydrazide derivatives as novel Nur77 modulators” (Eur J Med Chem, 2020)", "key": {"[1]": {"test_system": "HepG2", "test": "Induction of endoplasmic reticulum stress in human HepG2 cells assessed as increase in TRB3 protein expression incubated for 12 hrs by Western blot analysis", "type": "functional, cell-based", "conditions": "dose 0.5-2 µM", "method_in_brief": "(§1)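 HepG2, QGY-7703 and SMMC-7721 treated with graded concentrations for 12 h. Lysed in RIPA with inhibitors; 40-80 µg protein separated by SDS-PAGE, blotted to nitrocellulose, blocked 1 h in 5% milk, primary antibodies overnight (LC3, Beclin1, Bip, CHOP, TRB3), HRP secondaries, chemiluminescence.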"}, "[2]": {"test_system": "HepG2", "test": "Antitumor activity against human HepG2 cells xenografted in BALB/c mouse assessed as tumor weight at 20 mg/kg/day, ip administered for 15 days (reference value: 0.86 +/- 0.18 g)", "type": "functional", "conditions": "dose 10 mg/kg/day; time 15 day; in the assay text read “10 mg/kg/day” for “20 mg/kg/day”", "method_in_brief": "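Subcutaneous flank xenograft of 5×10^6 HepG2 cells in 4-week-old male Balb/c nude mice. At about 100 mm³, 15 mice were randomized into three groups: vehicle, 10 or 20 mg/kg i.p. daily for 15 days. Tumor size was measured every day, and tumors were excised and weighed at the end.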"}, "[3]": {"test_system": "HepG2", "test": "Induction of apoptosis in human HepG2 cells assessed as cleaved caspase-3 expression at 2 uM pretreated with autophagy inhibitor, 3-methyladenine for 2 hrs followed by incubation with compound for 12 hrs by Western blot analysis", "type": "functional, cell-based", "method_in_brief": "(§2)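 HepG2 cells grown to confluence were pretreated 2 h with 2 mM 3-MA (autophagy inhibitor) or 2 mM 4-PBA (ER stress inhibitor), then exposed to compound for 12 h. Proteins (40–80 µg, RIPA lysate) were resolved by SDS-PAGE and blotted for PARP, cleaved caspase-3/-9, Bcl-2 and Bax, with chemiluminescent detection.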"}, "[4]": {"test_system": "HepG2", "test": "Antitumor activity against human HepG2 cells xenografted in BALB/c mouse assessed as induction of autophagy by measuring increase in LC3-II level in tumor tissue at 10 to 20 mg/kg/day, ip administered for 15 days by immunohistochemical analysis", "type": "functional, organism-based", "conditions": "dose 10-20 mg/kg/day, time 15.0 day", "method_in_brief": "(§3)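 HepG2 cells (5×10^6) injected subcutaneously into flanks of 4-week-old male Balb/c nude mice. At about 100 mm³, 15 mice were randomized to vehicle, 10 or 20 mg/kg i.p. once daily for 15 days. Tumors were then excised for immunostaining of paraffin sections (5 μm) or for western blot.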"}, "[5]": {"test_system": "HepG2", "test": "Induction of apoptosis in human HepG2 cells assessed as necrotic cells at 1 uM incubated for 12 hrs by Annexin V-FITC/PI staining based flow cytometry (reference value: 0.068%)", "type": "functional"}, "[6]": {"test_system": "Mus musculus", "test": "Upregulation of Nur77 expression in tumor tissue of BALB/c mouse xenografted with human HepG2 cells at 10 to 20 mg/kg/day, ip administered for 15 days by immunohistochemical analysis", "type": "functional, organism-based", "conditions": "dose 10-20 mg/kg/day, time 15.0 day", "method_in_brief": "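Tumours taken from HepG2 xenograft mice after 15 days of daily i.p. dosing (10 or 20 mg/kg) or vehicle. Fixed in 4% paraformaldehyde, paraffin-embedded, cut into 5 µm sections. Immunostained with anti-Nur77 at 1:200.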"}, "[7]": {"test_system": "HepG2", "test": "Induction of endoplasmic reticulum stress in human HepG2 cells assessed as increase in TRB3 expression at 2 uM measured after 1 to 4 hrs by Western blot analysis", "type": "functional, cell-based", "conditions": "time 1-4 hrs", "method_in_brief": "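HepG2 exposed to 2.0 µM over a time course; Nur77, Bip, p-EIF2a, TRB3 and LC3 levels followed by Western blot of RIPA lysates.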"}, "[8]": {"test_system": "HepG2", "test": "Induction of apoptosis in human HepG2 cells assessed as cleaved caspase-9 expression at 2 uM pretreated with ER stress inhibitor, 4-PBA for 2 hrs followed by incubation with compound for 12 hrs by Western blot analysis", "type": "functional, cell-based", "method_in_brief": "as §2"}, "[9]": {"test_system": "HepG2", "test": "Induction of autophagy in human HepG2 cells assessed as increase in LC3-II expression measured after 12 hrs by Western blot analysis", "type": "functional, cell-based", "conditions": "dose 0.5-2 µM", "method_in_brief": "as §1"}, "[10]": {"test_system": "HepG2", "test": "Induction of apoptosis in human HepG2 cells assessed as live cells at 1 uM incubated for 12 hrs by Annexin V-FITC/PI staining based flow cytometry (reference value: 94%)", "type": "functional"}, "[11]": {"test_system": "SMMC-7721", "test": "Induction of apoptosis in human SMMC-7721 cells assessed as increase in cleaved PARP level at 0.5 to 2 uM incubated for 12 hrs by Western blot analysis", "type": "functional, cell-based", "conditions": "dose 0.5-2 µM", "method_in_brief": "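QGY-7703 (RPMI 1640, 10% FBS) and SMMC-7721 (DMEM) cells at 37 °C, 5% CO2, treated with graded concentrations for 12 h. RIPA lysates (40-80 µg protein) run on SDS-PAGE, transferred to nitrocellulose, immunoblotted for cleaved PARP; chemiluminescence read-out.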"}, "[12]": {"test_system": "HepG2", "test": "Induction of apoptosis in human HepG2 cells transfected with shRNA assessed as necrotic cells at 2 uM incubated for 12 hrs by Annexin V-FITC/PI staining based flow cytometry (reference value: 0.15%)", "type": "functional"}, "[13]": {"test_system": "HepG2", "test": "Antitumor activity against human HepG2 cells xenografted in BALB/c mouse assessed as sparser and vacuolated cells in tumor tissue at 10 to 20 mg/kg/day, ip for 15 days by hematoxylin and eosin staining based microscopic analysis", "type": "functional, organism-based", "conditions": "dose 10-20 mg/kg/day, time 15.0 day", "method_in_brief": "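H&E staining of 4% paraformaldehyde-fixed, paraffin-embedded 5 μm tumor slices from the HepG2 flank xenograft (male Balb/c nude mice, 10 or 20 mg/kg i.p. daily for 15 days, versus vehicle). Examined by light microscopy at 200, 400 and 1000×.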"}, "[14]": {"target": "Nuclear receptor subfamily 4immunitygroup A member 1 (Homo sapiens, UniProt P22736)", "sequence (P22736 whole entry, the tested form may be a part)": "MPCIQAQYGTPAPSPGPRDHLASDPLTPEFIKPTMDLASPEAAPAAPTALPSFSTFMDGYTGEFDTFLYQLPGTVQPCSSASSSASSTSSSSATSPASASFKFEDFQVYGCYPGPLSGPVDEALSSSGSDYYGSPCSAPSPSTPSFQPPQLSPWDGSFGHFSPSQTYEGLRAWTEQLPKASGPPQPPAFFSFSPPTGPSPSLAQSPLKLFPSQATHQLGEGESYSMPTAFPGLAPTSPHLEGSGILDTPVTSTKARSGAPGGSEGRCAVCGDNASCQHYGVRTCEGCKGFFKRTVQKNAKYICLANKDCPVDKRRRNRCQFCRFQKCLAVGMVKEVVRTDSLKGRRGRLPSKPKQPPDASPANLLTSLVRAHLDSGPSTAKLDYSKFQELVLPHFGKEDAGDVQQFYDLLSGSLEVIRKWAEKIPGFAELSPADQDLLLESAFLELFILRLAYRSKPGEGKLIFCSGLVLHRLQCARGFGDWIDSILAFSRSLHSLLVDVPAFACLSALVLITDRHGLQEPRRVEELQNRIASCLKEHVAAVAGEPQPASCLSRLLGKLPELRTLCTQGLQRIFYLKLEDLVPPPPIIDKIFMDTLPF", "test": "Binding affinity to Nur77 ligand binding domain (unknown origin) assessed as dissociation constant by surface plasmon resonance analysis", "method_in_brief": "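SPR with Nur77-LBD, analyte injected at a series of concentrations; KD (equilibrium dissociation constant) and association/dissociation kinetics derived from the sensorgrams.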"}, "[15]": {"test_system": "HepG2", "test": "Induction of autophagy in Nur77 knockout human HepG2 cells assessed as increase in Beclin 1 expression at 2 uM measured after 6 to 12 hrs by Western blot analysis", "type": "functional, cell-based", "conditions": "time 6-12 hrs", "method_in_brief": "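Scrambled-control and shNur77 HepG2 given DMSO or 2.0 µM for 6 or 12 h; immunoblotting of RIPA lysates for LC3, Beclin1 and Nur77 after SDS-PAGE and nitrocellulose transfer, chemiluminescent detection.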"}, "[16]": {"test_system": "HepG2", "test": "Antitumor activity against human HepG2 cells xenografted in BALB/c mouse assessed as induction of ER stress by measuring increase in bip level in tumor tissue at 10 to 20 mg/kg/day, ip administered for 15 days by immunohistochemical analysis", "type": "functional, organism-based", "conditions": "dose 10-20 mg/kg/day, time 15.0 day", "method_in_brief": "as §3"}, "[17]": {"test_system": "HepG2", "test": "Antitumor activity against human HepG2 cells xenografted in BALB/c mouse assessed as induction of ER stress by measuring increase in bip level in tumor tissue at 10 to 20 mg/kg/day, ip administered for 15 days by western blot analysis", "type": "functional, organism-based", "conditions": "dose 10-20 mg/kg/day, time 15.0 day", "method_in_brief": "as §3"}, "[18]": {"test_system": "QGY-7703", "test": "Antiproliferative activity against human QGY-7703 cells assessed as reduction in cell viability incubated for 48 hrs by MTT assay", "type": "functional, cell-based", "conditions": "QGY-7703, 48 h", "method_in_brief": "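MTT assay after 48 h exposure at six concentrations, range chosen by cytotoxicity. Inhibition = (ODcontrol − ODtest)/ODcontrol × 100%; IC50 is the concentration halving OD versus untreated cells. Means ± SD of three independent determinations. HepG2 and SMMC-7721 grown in DMEM, QGY-7703 and LO2 in RPMI 1640, with 10% FBS at 37 °C.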"}}, "note": "pIC50, pKd: −log10 of the molar value. Calls of active or inactive are those of the source. The rule behind the calls is not given here."}
{"smiles": "COc1cccc2c(Nc3ccc4[nH]c(C(=O)N/N=C/c5ccc(SC)cc5)cc4c3)cc(C)nc12", "values": [{"measurement": "Activity", "setting": "[1]", "result": "Dose-dependent effect"}, {"measurement": "Activity", "setting": "[2]", "result": 0.5, "unit": "g"}, {"measurement": "Activity", "setting": "[3]", "result": "inactive"}, {"measurement": "Activity", "setting": "[4]", "result": "Active"}, {"measurement": "Activity", "setting": "[5]", "result": 0.41, "unit": "%"}, {"measurement": "Activity", "setting": "[6]", "result": "Active"}, {"measurement": "Activity", "setting": "[7]", "result": "Active"}, {"measurement": "Activity", "setting": "[8]", "result": "inactive"}, {"measurement": "Activity", "setting": "[9]", "result": "Dose-dependent effect"}, {"measurement": "Activity", "setting": "[10]", "result": 65, "unit": "%"}, {"measurement": "Activity", "setting": "[11]", "result": "Dose-dependent effect"}, {"measurement": "Activity", "setting": "[12]", "result": 0.16, "unit": "%"}, {"measurement": "Activity", "setting": "[13]", "result": "Active"}, {"measurement": "pKd", "setting": "[14]", "result": 5.45}, {"measurement": "Activity", "setting": "[14]; filed as modulator", "result": "Dose-dependent effect"}, {"measurement": "Activity", "setting": "[15]", "result": "Active"}, {"measurement": "Activity", "setting": "[16]", "result": "Active"}, {"measurement": "Activity", "setting": "[17]", "result": "Active"}, {"measurement": "pIC50", "setting": "[18]", "result": 6.05}]}
